Data reported in ChEMBL document CHEMBL2062435, “Synthesis and in vitro antibacterial activity of gemifloxacin derivatives containing a substituted benzyloxime moiety” (2012).

Tests used:
Format in all cases: functional
Streptococcus pneumoniae [1] = assay: Antimicrobial activity against extended spectrum beta-lactamases-producing Streptococcus pneumoniae 10-1 after 18-24 hrs by two-fold serial dilution method
Outline: (§1)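 Agar-medium twofold serial dilution against Gram-positive and Gram-negative strains; MIC taken as the lowest compound concentration giving complete inhibition of bacterial growth after incubation at 35 °C for 18-24 h.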

Klebsiella pneumoniae [2] = assay: Antimicrobial activity against Klebsiella pneumoniae 10-3 after 18-24 hrs by two-fold serial dilution method; outline: as §1
Escherichia coli [3] = assay: Antimicrobial activity against Escherichia coli ATCC 25922 after 18-24 hrs by two-fold serial dilution method; outline: as §1
Escherichia coli [4] = assay: Antimicrobial activity against Escherichia coli 10-3 after 18-24 hrs by two-fold serial dilution method; outline: as §1
Enterococcus faecalis [5] = assay: Antimicrobial activity against Enterococcus faecalis 10-7 after 18-24 hrs by two-fold serial dilution method; outline: as §1
Staphylococcus aureus [6] = assay: Antimicrobial activity against extended spectrum beta-lactamases-producing methicillin-sensitive Staphylococcus aureus 10-14 after 18-24 hrs by two-fold serial dilution method; outline: as §1
Klebsiella pneumoniae [7] = assay: Antimicrobial activity against extended spectrum beta-lactamases-producing Klebsiella pneumoniae 10-3 after 18-24 hrs by two-fold serial dilution method; outline: as §1
Klebsiella pneumoniae [8] = assay: Antimicrobial activity against extended spectrum beta-lactamases-producing Klebsiella pneumoniae 10-1 after 18-24 hrs by two-fold serial dilution method; outline: as §1
[9] = tested on: Staphylococcus epidermidis; assay: Antimicrobial activity against extended spectrum beta-lactamases-producing methicillin-sensitive Staphylococcus epidermidis 10-15 after 18-24 hrs by two-fold serial dilution method; outline: as §1
[10] = tested on: Staphylococcus epidermidis; assay: Antimicrobial activity against extended spectrum beta-lactamases-producing methicillin-resistant Staphylococcus epidermidis 10-10 after 18-24 hrs by two-fold serial dilution method
Outline: (§2)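 Agar twofold serial dilution MIC against clinical isolates. MIC was taken as the lowest concentration giving complete inhibition of bacterial growth after incubation at 35 °C for 18-24 h.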

Staphylococcus aureus [11] = assay: Antimicrobial activity against extended spectrum beta-lactamases-producing methicillin-sensitive Staphylococcus aureus 10-13 after 18-24 hrs by two-fold serial dilution method; outline: as §1
Pseudomonas aeruginosa [12] = assay: Antimicrobial activity against extended spectrum beta-lactamases-producing Pseudomonas aeruginosa 10-20 after 18-24 hrs by two-fold serial dilution method; outline: as §1
Pseudomonas aeruginosa [13] = assay: Antimicrobial activity against extended spectrum beta-lactamases-producing Pseudomonas aeruginosa 10-18 after 18-24 hrs by two-fold serial dilution method; outline: as §1
[14] = tested on: Staphylococcus epidermidis; assay: Antimicrobial activity against extended spectrum beta-lactamases-producing methicillin-sensitive Staphylococcus epidermidis 10-11 after 18-24 hrs by two-fold serial dilution method; outline: as §1
Pseudomonas aeruginosa [15] = assay: Antimicrobial activity against Pseudomonas aeruginosa 10-12 after 18-24 hrs by two-fold serial dilution method; outline: as §1
Escherichia coli [16] = assay: Antimicrobial activity against extended spectrum beta-lactamases-producing Escherichia coli 10-3 after 18-24 hrs by two-fold serial dilution method; outline: as §1
Streptococcus pneumoniae [17] = assay: Antimicrobial activity against extended spectrum beta-lactamases-producing Streptococcus pneumoniae 10-4 after 18-24 hrs by two-fold serial dilution method; outline: as §1
Pseudomonas aeruginosa [18] = assay: Antimicrobial activity against extended spectrum beta-lactamases-producing Pseudomonas aeruginosa 10-9 after 18-24 hrs by two-fold serial dilution method; outline: as §1
Escherichia coli [19] = assay: Antimicrobial activity against Escherichia coli 10-1 after 18-24 hrs by two-fold serial dilution method; outline: as §1
Staphylococcus aureus [20] = assay: Antimicrobial activity against extended spectrum beta-lactamases-producing methicillin-resistant Staphylococcus aureus 10-11 after 18-24 hrs by two-fold serial dilution method; outline: as §2
[21] = tested on: Staphylococcus epidermidis; assay: Antimicrobial activity against extended spectrum beta-lactamases-producing methicillin-sensitive Staphylococcus epidermidis 10-13 after 18-24 hrs by two-fold serial dilution method; outline: as §1
Staphylococcus aureus [22] = assay: Antimicrobial activity against extended spectrum beta-lactamases-producing methicillin-resistant Staphylococcus aureus 10-15 after 18-24 hrs by two-fold serial dilution method; outline: as §2
Escherichia coli [23] = assay: Antimicrobial activity against extended spectrum beta-lactamases-producing Escherichia coli 10-4 after 18-24 hrs by two-fold serial dilution method; outline: as §1
Enterococcus faecalis [24] = assay: Antimicrobial activity against Enterococcus faecalis 10-5 after 18-24 hrs by two-fold serial dilution method; outline: as §1
Pseudomonas aeruginosa [25] = assay: Antimicrobial activity against extended spectrum beta-lactamases-producing Pseudomonas aeruginosa 10-5 after 18-24 hrs by two-fold serial dilution method; outline: as §1
Enterococcus faecalis [26] = assay: Antimicrobial activity against Enterococcus faecalis 10-6 after 18-24 hrs by two-fold serial dilution method; outline: as §1
Klebsiella pneumoniae [27] = assay: Antimicrobial activity against Klebsiella pneumoniae 10-4 after 18-24 hrs by two-fold serial dilution method; outline: as §1
Klebsiella pneumoniae [28] = assay: Antimicrobial activity against extended spectrum beta-lactamases-producing Klebsiella pneumoniae 10-2 after 18-24 hrs by two-fold serial dilution method; outline: as §1
Enterococcus faecium [29] = assay: Antimicrobial activity against Enterococcus faecium 10-9 after 18-24 hrs by two-fold serial dilution method; outline: as §1
Escherichia coli [30] = assay: Antimicrobial activity against extended spectrum beta-lactamases-producing Escherichia coli 10-2 after 18-24 hrs by two-fold serial dilution method; outline: as §1
[31] = tested on: Staphylococcus epidermidis; assay: Antimicrobial activity against extended spectrum beta-lactamases-producing methicillin-resistant Staphylococcus epidermidis 10-13 after 18-24 hrs by two-fold serial dilution method; outline: as §2
Escherichia coli [32] = assay: Antimicrobial activity against Escherichia coli 10-2 after 18-24 hrs by two-fold serial dilution method; outline: as §1
Pseudomonas aeruginosa [33] = assay: Antimicrobial activity against extended spectrum beta-lactamases-producing Pseudomonas aeruginosa 10-15 after 18-24 hrs by two-fold serial dilution method; outline: as §1
Klebsiella pneumoniae [34] = assay: Antimicrobial activity against Klebsiella pneumoniae 10-2 after 18-24 hrs by two-fold serial dilution method; outline: as §1
Staphylococcus aureus [35] = assay: Antimicrobial activity against Staphylococcus aureus ATCC […] after 18-24 hrs by two-fold serial dilution method; outline: as §1
Enterococcus faecium [36] = assay: Antimicrobial activity against Enterococcus faecium 10-5 after 18-24 hrs by two-fold serial dilution method; outline: as §1

SMILES | MIC (Streptococcus pneumoniae [1]) [µg/mL] | MIC (Klebsiella pneumoniae [2]) [µg/mL] | MIC (Escherichia coli [3]) [µg/mL] | MIC (Escherichia coli [4]) [µg/mL] | MIC (Enterococcus faecalis [5]) [µg/mL] | MIC (Staphylococcus aureus [6]) [µg/mL] | MIC (Klebsiella pneumoniae [7]) [µg/mL] | MIC (Klebsiella pneumoniae [8]) [µg/mL] | MIC [9] [µg/mL] | MIC [10] [µg/mL] | MIC (Staphylococcus aureus [11]) [µg/mL] | MIC (Pseudomonas aeruginosa [12]) [µg/mL] | MIC (Pseudomonas aeruginosa [13]) [µg/mL] | MIC [14] [µg/mL] | MIC (Pseudomonas aeruginosa [15]) [µg/mL] | MIC (Escherichia coli [16]) [µg/mL] | MIC (Streptococcus pneumoniae [17]) [µg/mL] | MIC (Pseudomonas aeruginosa [18]) [µg/mL] | MIC (Escherichia coli [19]) [µg/mL] | MIC (Staphylococcus aureus [20]) [µg/mL] | also measured
COc1cc(Br)c(CO/N=C2\CN(c3nc4c(cc3F)c(=O)c(C(=O)O)cn4C3CC3)CC2CN)cc1OC.CS(=O)(=O)O (racemic) | 1 | > 128 | 0.5 | > 128 | 2 | 0.5 | > 128 | > 128 | 2 | 0.5 | 0.03 | > 128 | > 128 | 0.5 | > 128 | > 128 | 0.125 | > 128 | > 128 | > 128 | MIC [21]: 0.03 µg/mL; MIC (Staphylococcus aureus [22]): 0.125 µg/mL; MIC (Escherichia coli [23]): > 128 µg/mL; MIC (Enterococcus faecalis [24]): 1 µg/mL; MIC (Pseudomonas aeruginosa [25]): > 128 µg/mL; MIC (Enterococcus faecalis [26]): 4 µg/mL; MIC (Klebsiella pneumoniae [27]): > 128 µg/mL; MIC (Klebsiella pneumoniae [28]): > 128 µg/mL; MIC (Enterococcus faecium [29]): 64 µg/mL; MIC (Escherichia coli [30]): > 128 µg/mL; MIC [31]: 0.25 µg/mL; MIC (Escherichia coli [32]): > 128 µg/mL; MIC (Pseudomonas aeruginosa [33]): > 128 µg/mL; MIC (Klebsiella pneumoniae [34]): > 128 µg/mL; MIC (Staphylococcus aureus [35]): < 0.008 µg/mL; MIC (Enterococcus faecium [36]): 64 µg/mL
COc1cc(F)c(CO/N=C2\CN(c3nc4c(cc3F)c(=O)c(C(=O)O)cn4C3CC3)CC2CN)cc1OC.CS(=O)(=O)O (racemic) | 0.25 | > 128 | 0.125 | > 128 | 1 | 0.03 | > 128 | > 128 | 2 | 0.5 | 0.03 | > 128 | > 128 | 1 | > 128 | > 128 | 0.03 | > 128 | > 128 | 1 | MIC [21]: 0.03 µg/mL; MIC (Staphylococcus aureus [22]): 0.125 µg/mL; MIC (Escherichia coli [23]): > 128 µg/mL; MIC (Enterococcus faecalis [24]): 0.25 µg/mL; MIC (Pseudomonas aeruginosa [25]): > 128 µg/mL; MIC (Enterococcus faecalis [26]): 2 µg/mL; MIC (Klebsiella pneumoniae [27]): > 128 µg/mL; MIC (Klebsiella pneumoniae [28]): > 128 µg/mL; MIC (Enterococcus faecium [29]): 8 µg/mL; MIC (Escherichia coli [30]): > 128 µg/mL; MIC [31]: 0.25 µg/mL; MIC (Escherichia coli [32]): > 128 µg/mL; MIC (Pseudomonas aeruginosa [33]): > 128 µg/mL; MIC (Klebsiella pneumoniae [34]): > 128 µg/mL; MIC (Staphylococcus aureus [35]): 0.03 µg/mL; MIC (Enterococcus faecium [36]): 4 µg/mL
